Reference: ChEMBL document CHEMBL1132831, “Synthesis and characterization of a potent and selective protein tyrosine phosphatase inhibitor, 2” (Bioorg Med Chem Lett, 2000)
pIC50: −log10 of the molar value.

Molecular target: T1, Receptor-type tyrosine-protein phosphatase C (Homo sapiens, UniProt P08575)
T1 sequence (P08575 whole entry): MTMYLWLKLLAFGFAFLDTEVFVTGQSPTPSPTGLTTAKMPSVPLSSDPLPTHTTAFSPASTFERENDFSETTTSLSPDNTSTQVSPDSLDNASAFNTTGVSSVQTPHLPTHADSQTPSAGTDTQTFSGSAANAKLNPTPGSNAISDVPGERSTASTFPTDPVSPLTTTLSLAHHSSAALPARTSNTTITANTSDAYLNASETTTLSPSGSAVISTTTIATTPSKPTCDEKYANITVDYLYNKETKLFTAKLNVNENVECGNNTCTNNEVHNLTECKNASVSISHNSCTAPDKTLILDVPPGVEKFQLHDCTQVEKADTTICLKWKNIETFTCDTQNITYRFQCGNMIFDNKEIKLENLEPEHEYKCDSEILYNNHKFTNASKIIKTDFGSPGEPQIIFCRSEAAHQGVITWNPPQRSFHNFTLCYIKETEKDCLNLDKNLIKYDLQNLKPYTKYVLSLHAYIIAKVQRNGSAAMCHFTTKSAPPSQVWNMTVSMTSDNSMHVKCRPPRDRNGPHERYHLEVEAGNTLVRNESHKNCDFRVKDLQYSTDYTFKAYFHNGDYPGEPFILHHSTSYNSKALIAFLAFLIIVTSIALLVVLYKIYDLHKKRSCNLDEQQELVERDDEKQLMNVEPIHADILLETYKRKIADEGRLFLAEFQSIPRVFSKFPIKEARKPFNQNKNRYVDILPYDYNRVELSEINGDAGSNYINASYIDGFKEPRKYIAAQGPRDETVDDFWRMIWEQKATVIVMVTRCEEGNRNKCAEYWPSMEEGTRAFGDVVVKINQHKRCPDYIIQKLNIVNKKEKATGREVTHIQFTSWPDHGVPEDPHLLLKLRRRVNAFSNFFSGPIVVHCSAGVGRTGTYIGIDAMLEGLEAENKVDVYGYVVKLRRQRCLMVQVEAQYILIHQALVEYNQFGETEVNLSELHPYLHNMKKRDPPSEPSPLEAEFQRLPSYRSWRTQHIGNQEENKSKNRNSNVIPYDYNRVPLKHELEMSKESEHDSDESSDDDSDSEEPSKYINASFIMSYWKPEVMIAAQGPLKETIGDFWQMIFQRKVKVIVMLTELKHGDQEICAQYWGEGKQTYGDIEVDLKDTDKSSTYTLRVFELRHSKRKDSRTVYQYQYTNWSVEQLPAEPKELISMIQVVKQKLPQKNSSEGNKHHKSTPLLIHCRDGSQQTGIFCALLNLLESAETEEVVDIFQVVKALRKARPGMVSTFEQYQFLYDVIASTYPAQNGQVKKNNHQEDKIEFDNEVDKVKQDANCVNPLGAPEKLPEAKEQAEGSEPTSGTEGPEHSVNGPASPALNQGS
Test: The compound was evaluated for its inhibitory activity towards Protein tyrosine phosphatase of CD45
Procedure, shortened: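 Commercial enzyme with 1 mM p-nitrophenyl phosphate in 25 mM MOPS pH 6.5, 5 mM EDTA, 1 mM dithiothreitol. Compound was tested at various concentrations from 30 nM, with a 30 min incubation at 37 °C. The reaction was stopped with 1 N NaOH and read at 405 nm. IC50 was obtained by nonlinear regression curve fitting.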

| Molecule | pIC50 |
| --- | --- |
| Cc1ccnc(C[S+]([O-])c2nc3ccc(OC(C)C)cc3[nH]2)c1 (configuration not stated) | 3.42 |
| CSc1ccnc(CSc2nc3ccc(OC(C)C)cc3[nH]2)c1 | < 3.00 |

Results, then the molecule that gave them:

| pIC50 | Molecule |
| --- | --- |
| 3.92 | CC(C)Oc1ccc2[nH]c([S+]([O-])Cc3ccccn3)nc2c1 (configuration not stated) |
| 4.09 | CSc1ccnc(C[S+]([O-])c2nc3ccc(OC4CCCCC4)cc3[nH]2)c1 (configuration not stated) |
| 6.55 | CSc1ccnc(C[S+]([O-])c2nc3cc(OC(C)C)ccc3[nH]2)c1 (configuration not stated) |

Test system: not listed separately
Test: The compound was evaluated for its inhibitory effect of dual specificity phosphatases of VHR
Procedure, shortened: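 Bacterially expressed GST-VHR fusion protein with 1 mM p-nitrophenyl phosphate in 25 mM MOPS pH 6.5, 5 mM EDTA, 1 mM dithiothreitol. Compound was present at various concentrations from 30 nM during 30 min at 37 °C. NaOH was then added and absorbance read at 405 nm. IC50 was derived by nonlinear regression.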

| pIC50 | Molecule |
| --- | --- |
| 3.98 | VANADATE |
| 4.30 | CSc1ccnc(C[S+]([O-])c2nc3cc(OC(C)C)ccc3[nH]2)c1 (configuration not stated) |
